Key:
SR = test: Cytotoxicity against human SR cells; assay type: functional
DU-145 = test: Cytotoxicity against human DU145 cells; assay type: functional
Saccharomyces cerevisiae [1] = test: Growth inhibition of UFD2-deficient Saccharomyces cerevisiae YDL190C mutant at 20 ug/disc after 24 to 48 hrs by agar diffusion assay; assay type: functional; conditions: read-out: DIZ
Outline: (§1)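 S. cerevisiae deletion mutants or wild type grown on YPD, seeded into liquid agar medium at an optical density of 0.1. 6 mm paper discs soaked with methanolic compound solution were placed on the plates and incubated at 30 °C. Growth was checked after 1 and 2 days, and the inhibition zone diameter was recorded in mm.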

Saccharomyces cerevisiae [2] = test: Growth inhibition of RCK1-deficient Saccharomyces cerevisiae YGL158W mutant at 20 ug/disc after 24 to 48 hrs by agar diffusion assay; assay type: functional; conditions: read-out: DIZ; outline: as §1
Saccharomyces cerevisiae [3] = test: Growth inhibition of POS5-deficient Saccharomyces cerevisiae YPL188W mutant at 20 ug/disc after 24 to 48 hrs by agar diffusion assay; assay type: functional; conditions: read-out: DIZ; outline: as §1
Saccharomyces cerevisiae [4] = test: Growth inhibition of WSC4-deficient Saccharomyces cerevisiae YHL028W mutant at 20 ug/disc 24 to 48 hrs by agar diffusion assay; assay type: functional; conditions: read-out: DIZ; outline: as §1
Saccharomyces cerevisiae [5] = test: Growth inhibition of wild type Saccharomyces cerevisiae BY4741 at 20 ug/disc after 24 to 48 hrs by agar diffusion assay; assay type: functional; conditions: read-out: DIZ; outline: as §1
[6] = Cytotoxicity against human PHF cells after 24 hrs by MTT assay; assay type: cell-based
Outline: (§2)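 MTT assay. Cells were seeded at 50,000 cells/mL in medium with 10% fetal calf serum and grown for two days at 37 °C, 10% CO2. Serial dilutions of compound were then added for 24 h. MTT was added (final 0.5 mg/mL) for 2 h, and the formazan was pelleted, washed, dissolved in isopropanol with 0.4% HCl and read at 590 nm. IC50 is the concentration giving 50% of untreated-control absorbance, taken from dose-response curves; mean of two parallel experiments.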

HUVEC = test: Cytotoxicity against human HUVEC cells after 24 hrs by MTT assay; assay type: cell-based; outline: as §2
A-431 = test: Cytotoxicity against human A431 cells after 24 hrs by MTT assay; assay type: functional, cell-based; conditions: A-431, 24 h; outline: as §2
MDA-MB-468 = test: Cytotoxicity against human MDA-MB-468 cells; assay type: functional
T47D = test: Cytotoxicity against human T47D cells; assay type: functional
BT-549 = test: Cytotoxicity against human BT549 cells; assay type: functional
UO-31 = test: Cytotoxicity against human UO31 cells; assay type: functional
TK-10 = test: Cytotoxicity against human TK10 cells; assay type: functional
RXF 393 = test: Cytotoxicity against human RXF393 cells; assay type: functional
CAKI-1 = test: Cytotoxicity against human Caki1 cells; assay type: functional
ACHN = test: Cytotoxicity against human ACHN cells; assay type: functional
A498 = test: Cytotoxicity against human A498 cells; assay type: functional
[7] = Cytotoxicity against human 786-O cells; assay type: functional
OVCAR-8 = test: Cytotoxicity against human OVCAR8 cells; assay type: functional
UACC-62 = test: Cytotoxicity against human UACC62 cells; assay type: functional
SK-MEL-5 = test: Cytotoxicity against human SK-MEL-5 cells; assay type: functional
SK-MEL-2 = test: Cytotoxicity against human SK-MEL-2 cells; assay type: functional
MDA-MB-435 = test: Cytotoxicity against human MDA-MB-435 cells; assay type: functional
Malme-3M = test: Cytotoxicity against human MALME-3M cells; assay type: functional
M14 = test: Cytotoxicity against human M14 cells; assay type: functional
SNB-75 = test: Cytotoxicity against human SNB75 cells; assay type: functional
SF-539 = test: Cytotoxicity against human SF539 cells; assay type: functional
SNB-19 = test: Cytotoxicity against human SNB19 cells; assay type: functional
SF-295 = test: Cytotoxicity against human SF295 cells; assay type: functional
SW-620 = test: Cytotoxicity against human SW620 cells; assay type: functional
HT-29 = test: Cytotoxicity against human HT-29 cells; assay type: functional
KM12 = test: Cytotoxicity against human KM12 cells; assay type: functional
HCT-116 = test: Cytotoxicity against human HCT116 cells; assay type: functional
HCC 2998 = test: Cytotoxicity against human HCC2998 cells; assay type: functional
NCI-H522 = test: Cytotoxicity against human NCI-H522 cells; assay type: functional
NCI-H322M = test: Cytotoxicity against human NCI-H322M cells; assay type: functional
HOP-92 = test: Cytotoxicity against human HOP92 cells; assay type: functional
NCI-H226 = test: Cytotoxicity against human NCI-H226 cells; assay type: functional
RPMI-8226 = test: Cytotoxicity against human RPMI8226 cells; assay type: functional

CC1=C([Se]CC(OC(=O)[C@@H](CO)NC(=O)OC(C)(C)C)C(=O)NCCCCCC(=O)OCc2ccccc2)C(=O)c2ccccc2C1=O (some centres not stated)
GI50 (SR): 1.58 µM | LC50 (SR): > 100 µM | TGI (SR; read-out: pTGI (converted)): 6.61 µM | GI50 (DU-145): 1.82 µM | LC50 (DU-145): 5.89 µM | TGI (DU-145; read-out: pTGI (converted)): 3.24 µM | zone of inhibition at 20 µg/disc (Saccharomyces cerevisiae [1]): 0 mm | zone of inhibition at 20 µg/disc (Saccharomyces cerevisiae [2]): 0 mm | zone of inhibition at 20 µg/disc (Saccharomyces cerevisiae [3]): 0 mm | zone of inhibition at 20 µg/disc (Saccharomyces cerevisiae [4]): 0 mm | zone of inhibition at 20 µg/disc (Saccharomyces cerevisiae [5]): 0 mm | IC50 [6]: 27 µM | IC50 (HUVEC): 35 µM | IC50 (A-431): 4 µM | GI50 (MDA-MB-468): 1.48 µM | LC50 (MDA-MB-468): 6.76 µM | TGI (MDA-MB-468; read-out: pTGI (converted)): 3.16 µM | GI50 (T47D): 1.62 µM | LC50 (T47D): 9.55 µM | TGI (T47D; read-out: pTGI (converted)): 3.98 µM | GI50 (BT-549): 1.74 µM | LC50 (BT-549): 5.62 µM | TGI (BT-549; read-out: pTGI (converted)): 3.09 µM | GI50 (UO-31): 1.55 µM | LC50 (UO-31): 5.89 µM | TGI (UO-31; read-out: pTGI (converted)): 3.02 µM | GI50 (TK-10): 2.04 µM | LC50 (TK-10): 5.89 µM | TGI (TK-10; read-out: pTGI (converted)): 3.47 µM | GI50 (RXF 393): 2.69 µM | LC50 (RXF 393): 6.46 µM | TGI (RXF 393; read-out: pTGI (converted)): 4.17 µM | GI50 (CAKI-1): 1.82 µM | LC50 (CAKI-1): 6.03 µM | TGI (CAKI-1; read-out: pTGI (converted)): 3.31 µM | GI50 (ACHN): 1.66 µM | LC50 (ACHN): 5.75 µM | TGI (ACHN; read-out: pTGI (converted)): 3.09 µM | GI50 (A498): 2.04 µM | LC50 (50% lethal concentration) (A498): 45.7 µM | TGI (A498; read-out: pTGI (converted)): 5.89 µM | GI50 ([7]; 786-0): 2.09 µM | LC50 ([7]; 786-0): 6.03 µM | TGI ([7]; 786-0, read-out: pTGI (converted)): 3.55 µM | GI50 (OVCAR-8): 1.82 µM | LC50 (OVCAR-8): 6.17 µM | TGI (OVCAR-8; read-out: pTGI (converted)): 3.39 µM | GI50 (UACC-62): 1.7 µM | LC50 (UACC-62): 5.62 µM | TGI (UACC-62; read-out: pTGI (converted)): 3.09 µM | GI50 (SK-MEL-5): 1.58 µM | LC50 (SK-MEL-5): 5.5 µM | TGI (SK-MEL-5; read-out: pTGI (converted)): 2.95 µM | GI50 (SK-MEL-2): 2.24 µM | LC50 (SK-MEL-2): 7.41 µM | TGI (SK-MEL-2; read-out: pTGI (converted)): 4.07 µM | GI50 (MDA-MB-435): 1.78 µM | LC50 (MDA-MB-435): 6.76 µM | TGI (MDA-MB-435; read-out: pTGI (converted)): 3.47 µM | GI50 (Malme-3M): 2.09 µM | LC50 (Malme-3M): 7.08 µM | TGI (Malme-3M; read-out: pTGI (converted)): 3.8 µM | GI50 (M14): 1.78 µM | LC50 (M14): 6.03 µM | TGI (M14; read-out: pTGI (converted)): 3.31 µM | GI50 (SNB-75): 1.29 µM | LC50 (SNB-75): 5.01 µM | TGI (SNB-75; read-out: pTGI (converted)): 2.57 µM | GI50 (SF-539): 1.7 µM | LC50 (SF-539): 5.62 µM | TGI (SF-539; read-out: pTGI (converted)): 3.09 µM | GI50 (SNB-19): 0.776 µM | LC50 (SNB-19): 5.01 µM | TGI (SNB-19; read-out: pTGI (converted)): 2.14 µM | GI50 (SF-295): 0.324 µM | LC50 (SF-295): 30.9 µM | TGI (SF-295; read-out: pTGI (converted)): 1.51 µM | GI50 (SW-620): 1.74 µM | LC50 (SW-620): 6.17 µM | TGI (SW-620; read-out: pTGI (converted)): 3.24 µM | GI50 (HT-29): 2.14 µM | LC50 (HT-29): 7.24 µM | TGI (HT-29; read-out: pTGI (converted)): 3.98 µM | GI50 (KM12): 1.51 µM | LC50 (KM12): 5.5 µM | TGI (KM12; read-out: pTGI (converted)): 2.88 µM | GI50 (HCT-116): 1.38 µM | LC50 (HCT-116): 5.37 µM | TGI (HCT-116; read-out: pTGI (converted)): 2.75 µM | GI50 (HCC 2998): 2 µM | LC50 (HCC 2998): 6.17 µM | TGI (HCC 2998; read-out: pTGI (converted)): 3.47 µM | GI50 (NCI-H522): 2 µM | LC50 (NCI-H522): 6.03 µM | TGI (NCI-H522; read-out: pTGI (converted)): 3.47 µM | GI50 (NCI-H322M): 0.417 µM | LC50 (NCI-H322M): 27.5 µM | TGI (NCI-H322M; read-out: pTGI (converted)): 1.91 µM | GI50 (HOP-92): 1.86 µM | LC50 (50% lethal concentration) (HOP-92): 5.89 µM | TGI (HOP-92; read-out: pTGI (converted)): 3.31 µM | GI50 (NCI-H226): 2.24 µM | CC50 (NCI-H226; read-out: pLC50 (the source's name) (converted)): 8.71 µM | TGI (NCI-H226; read-out: pTGI (converted)): 4.37 µM | GI50 (RPMI-8226): 2.19 µM | LC50 (RPMI-8226): > 100 µM | TGI (RPMI-8226; read-out: pTGI (converted)): 5.89 µM
